In the RNAGym collection of RNA variant scans (doi:10.1002/anie.201605470):

B1: Osa-1-4 twister ribozyme (parent)
chain: CCGCCUAACACUGCCAAUGCCGGUCCCAAGCCCGGAUAAAAGUGGAGGGGGCGG

Variants of: B1
Test: self-cleavage, relative activity (ratio to wild type); higher = more cleavage; co-transcriptional
Procedure, shortened: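 A DNA template for a 54-nucleotide Oryza sativa twister ribozyme was synthesised with 97 % wild-type base and 1 % of each other base at the 48 positions downstream of the cleavage site. It was transcribed in vitro for 2 h at 37 °C, allowing co-transcriptional self-cleavage, then reverse-transcribed with a template-switching oligonucleotide, PCR-amplified and deep-sequenced. Cleavage status was scored from reads with or without upstream sequence. Relative activity is fraction cleaved normalised to wild type.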

Row | Variant | self-cleavage
1 | CCGCCUAACACUGCCAAUGCCGGUCCGACGCCCGGAUAAAAGUGGAGGGGGCGG | 0.02
2 | CCGCCUAACACUGCCAAUGCCGGUCCAACGCCCGGAUAAAAGUGGAGGGGGCGG | 0.04
3 | CCGCCUAACACUGCCAAUGCCGGUCCUACGCCCGGAUAAAAGUGGAGGGGGCGG | 0.02
4 | CCGCCUUACACUGCCAAUGCCGGUCCCACGCCCGGAUAAAAGUGGAGGGGGCGG | 0.01
5 | CCGCCUAACACUGCCAAUGCCGGUCCCACGCCCGGAUAGAAGUGGAGGGGGCGG | 0.03
6 | CCGCCUAACACUGCCAAUGCCGGUCCCACGCCCGGAUACAAGUGGAGGGGGCGG | 0.04
7 | CCGCCUAACACUGCCAAUGCCGGUCCCACGCCCGGAUAUAAGUGGAGGGGGCGG | 0.03
8 | CCGCCUACCACUGCCAAUGCCGGUCCCACGCCCGGAUAAAAGUGGAGGGGGCGG | 0.04
9 | CCGCCUAGCACUGCCAAUGCCGGUCCCACGCCCGGAUAAAAGUGGAGGGGGCGG | 0.03
10 | CCGCCUAUCACUGCCAAUGCCGGUCCCACGCCCGGAUAAAAGUGGAGGGGGCGG | 0.02
11 | CCGCCUAACACUGCCAAUGCCGGUCCCACGCCCGGAUGAAAGUGGAGGGGGCGG | 0.04
12 | CCGCCUAACACUGCCAAUGCCGGUCCCACGCCCGGAUUAAAGUGGAGGGGGCGG | 0.03
13 | CCGCCUAACACUGCCAAUGCCGGUCCCACGCCCGGAUCAAAGUGGAGGGGGCGG | 0.04
14 | CCGCCUAACACUGCCAAUGCCGGUCCCACGCCCGGCUAAAAGUGGAGGGGGCGG | 0.03
15 | CCGCCUAACACUGCCAAUGCCGGUCCCACGCCCGGUUAAAAGUGGAGGGGGCGG | 0.04
16 | CCGCCUAACACUGCCAAUGCCGGUCCCACGCCCGGGUAAAAGUGGAGGGGGCGG | 0.07
17 | CCGCCUAAAACUGCCAAUGCCGGUCCCACGCCCGGAUAAAAGUGGAGGGGGCGG | 0.02
18 | CCGCCUAAUACUGCCAAUGCCGGUCCCACGCCCGGAUAAAAGUGGAGGGGGCGG | 0.02
19 | CCGCCUAAGACUGCCAAUGCCGGUCCCACGCCCGGAUAAAAGUGGAGGGGGCGG | 0.05
20 | CCGCCUAACACUGUCAAUGCCGGUCCCACGCCCGGAUAAAAGUGGAGGGGGCGG | 0.03
21 | CCGCCUAACACUGACAAUGCCGGUCCCACGCCCGGAUAAAAGUGGAGGGGGCGG | 0.02
22 | CCGCCUAACACUGGCAAUGCCGGUCCCACGCCCGGAUAAAAGUGGAGGGGGCGG | 0.02
23 | CCGCCUAACACUGCCAAUGCCGGUUCCACGCCCGGAUAAAAGUGGAGGGGGCGG | 0.03
24 | CCGCCUAACACUGCCAAUGCCGGUGCCACGCCCGGAUAAAAGUGGAGGGGGCGG | 0.02
25 | CCGCCUAACACUGCCAAUGCCGGUACCACGCCCGGAUAAAAGUGGAGGGGGCGG | 0.04

Row | Variant | self-cleavage
26 | CCGCCUAACACUGCCAAUGGCGGUCCCACGCCCGGAUAAAAGUGGAGGGGGCGG | 0.02
27 | CCGCCUAACACUGCCAAUGACGGUCCCACGCCCGGAUAAAAGUGGAGGGGGCGG | 0.03
28 | CCGCCUAACACUGCCAAUGUCGGUCCCACGCCCGGAUAAAAGUGGAGGGGGCGG | 0.08
29 | CCGCCUAACAAUGCCAAUGCCGGUCCCACGCCCGGAUAAAAGUGGAGGGGGCGG | 0.04
30 | CCGCCUAACAGUGCCAAUGCCGGUCCCACGCCCGGAUAAAAGUGGAGGGGGCGG | 0.02
31 | CCGCCUAACAUUGCCAAUGCCGGUCCCACGCCCGGAUAAAAGUGGAGGGGGCGG | 0.04
32 | CCGCCUAACACUGCCAAUGCCGGUCUCACGCCCGGAUAAAAGUGGAGGGGGCGG | 0.03
33 | CCGCCUAACACUGCCAAUGCCGGUCACACGCCCGGAUAAAAGUGGAGGGGGCGG | 0.02
34 | CCGCCUAACACUGCCAAUGCCGGUCGCACGCCCGGAUAAAAGUGGAGGGGGCGG | 0.02
35 | CCGCCUAACACUGCUAAUGCCGGUCCCACGCCCGGAUAAAAGUGGAGGGGGCGG | 0.03
36 | CCGCCUAACACUGCGAAUGCCGGUCCCACGCCCGGAUAAAAGUGGAGGGGGCGG | 0.04
37 | CCGCCUAACACUGCAAAUGCCGGUCCCACGCCCGGAUAAAAGUGGAGGGGGCGG | 0.02
38 | CCGCCUAACACUGCCAAUGCCGGUCCCACGCCCGGAUAACAGUGGAGGGGGCGG | 0.02
39 | CCGCCUAACACUGCCAAUGCCGGUCCCACGCCCGGAUAAUAGUGGAGGGGGCGG | 0.04
40 | CCGCCUAACACUGCCAAUGCCGGUCCCACGCCCGGAUAAGAGUGGAGGGGGCGG | 0.02
41 | CCGCCUAACACUGCCAAUGCCGGUCCCACGCCCGGAUAAAUGUGGAGGGGGCGG | 0.05
42 | CCGCCUAACACUGCCAAUGCCGGUCCCACGCCCGGAUAAAGGUGGAGGGGGCGG | 0.04
43 | CCGCCUAACACUGCCAAUGCCGGUCCCACGCCCGGAUAAACGUGGAGGGGGCGG | 0.05
44 | CCGCCUAACACUGCCAAUGCCGGUCCCACGCCCGGAUAAAAGUGGCGGGGGCGG | 0.02
45 | CCGCCUAACACUGCCAAUGCCGGUCCCACGCCCGGAUAAAAGUGGGGGGGGCGG | 0.02
46 | CCGCCUAACACUGCCAAUGCCGGUCCCACGCCCGGAUAAAAGUGGUGGGGGCGG | 0.02
47 | CCGCCUAACACUGCCAAUGCAGGUCCCACGCCCGGAUAAAAGUGGAGGGGGCGG | 0.04
48 | CCGCCUAACACUGCCAAUGCUGGUCCCACGCCCGGAUAAAAGUGGAGGGGGCGG | 0.06
49 | CCGCCUAACACUGCCAAUGCGGGUCCCACGCCCGGAUAAAAGUGGAGGGGGCGG | 0.02
